These results are taken from PMC11094776 (Protein Science : A Publication of the Protein Society, 2024).

The target in one assay is T1, MBP‐GS‐AF9 AHD (Homo sapiens, UniProt P42568).
T1 sequence (P42568 500-568): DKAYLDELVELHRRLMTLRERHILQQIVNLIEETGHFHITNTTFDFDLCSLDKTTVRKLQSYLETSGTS
As to the kind of experiment: Fluorescence polarization direct binding, MBP-GS-AF9 AHD. The method in brief: (§1)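 Fusion protein expressed at 18°C in Rosetta (DE3) cells in TB medium. Cells were lysed by sonication in 50 mM Tris 7.4, 150 mM NaCl, 10% glycerol, 20 mM imidazole, 3 mM TCEP. Protein was captured on Ni-NTA, eluted with a 50–250 mM imidazole gradient, TEV-treated overnight (1:100 w/w), then run on Superdex 200 SEC. Stored at −80°C in 25 mM Tris 7.4, 150 mM NaCl, 1 mM TCEP.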
Background: In fluorescence polarisation assays a small probe gives low polarisation when free and higher when bound to something large.

In a further assay the target is T2, MBP‐RITK‐AF9 AHD (Homo sapiens, UniProt P42568).
T2 sequence (P42568 500-568): T1 sequence (P42568 500-568)
As to the kind of experiment: Fluorescence polarization direct binding, MBP-RITK-AF9 AHD. In a few lines: as §1

Assay [1] concerns the target MBP‐AAA‐AF9 AHD Q336C/A502C (Homo sapiens, UniProt P42568, A502C/Q361C). Briefly: Fluorescence polarization direct binding, MBP-AAA-AF9 AHD Q336C/A502C. The method in brief:
as §1

The target of assay [2] is MBP‐AAAA‐AF9 AHD Q336C/K501C (Homo sapiens, UniProt P42568, Q361C). Briefly: Fluorescence polarization direct binding, MBP-AAAA-AF9 AHD Q336C/K501C. The method in brief:
as §1

A further assay concerns the target T3, MBP‐AAA‐AF9 AHD (Homo sapiens, UniProt P42568).
T3 sequence (P42568 500-568): T1 sequence (P42568 500-568)
Briefly: Fluorescence polarization direct binding, MBP-AAA-AF9 AHD.

In the next assay the target is T4, MBP‐AAAA‐AF9 AHD (Homo sapiens, UniProt P42568).
T4 sequence (P42568 500-568): T1 sequence (P42568 500-568)
Briefly: Fluorescence polarization direct binding, MBP-AAAA-AF9 AHD.

For the next assay, the system named is AF9 AHD. As to conditions: cited from earlier work; for interaction sites within the DOT1L sequence: ref Kuntimaddi et al., 2015.
A further assay deals with ENL AHD. The following applies: ref Kabra & Bushweller, 2022; cited from earlier work.
In assay [3] the target is DOT1L (879–888 aa) derived fluorescent labeled peptide. Briefly: fluorescence polarisation.
For assay [4], the target named is AF4 (761–770 aa) derived fluorescent labeled peptide (UniProt P51825). As to the kind of experiment: fluorescence polarisation.

Non-standard residues stand in square brackets, D forms with d. Residues, ends and D or L forms follow the SMILES beside them. No end group written: not given here. *: point of attachment. FITC = O=C1OC2(c3ccc(O)cc3Oc3cc(O)ccc32)c2ccc(NC(=S)*)cc21; βAla = NCCC(=O)O

Usually Kd stands for the concentration at which binding is half-saturated. A high value points to lower affinity. Take `CC[C@H](C)[C@H](NC(=O)[C@H](CCCCN)NC(=O)[C@@H](NC(=O)[C@H](CCSC)NC(=O)[C@H](CC(C)C)NC(=O)CCNC(=O)CCNC(=O)[C@H](CCCCNC(=S)Nc1ccc2c(c1)C(=O)OC21c2ccc(O)cc2Oc2cc(O)ccc21)NC(C)=O)C(C)C)C(=O)N[C@H](C(=O)N[C@@H](CC(C)C)C(=O)N[C@@H](CC(=O)O)C(=O)N[C@@H](CC(C)C)C(=O)N[C@@H](CC(C)C)C(N)=O)[C@@H](C)O` [AF4 (761–770 aa)] (Ac-K(FITC)[βAla][βAla]LMVKITLDLL-NH2): the Kd at MBP‐GS‐AF9 AHD was found to be 3.7 ± 0.94 nM; at MBP‐RITK‐AF9 AHD it was 1.31 ± 0.05 nM; in assay [1], 3.49 ± 0.18 nM; in [2], 1.26 ± 0.11 nM.

Regarding `CC[C@H](C)[C@H](NC(=O)[C@H](CO)NC(=O)[C@@H](NC(=O)[C@@H]1CCCN1C(=O)[C@H](CC(C)C)NC(=O)CCNC(=O)CCNC(=O)[C@H](CCCCNC(=S)Nc1ccc2c(c1)C(=O)OC21c2ccc(O)cc2Oc2cc(O)ccc21)NC(C)=O)C(C)C)C(=O)N1CCC[C@H]1C(=O)N[C@@H](CC(C)C)C(=O)N[C@@H](C)C(=O)N[C@@H](CO)C(=O)N[C@H](C(N)=O)C(C)C` [DOT1L (879–888 aa)] (Ac-K(FITC)[βAla][βAla]LPVSIPLASV-NH2), the Kd was found to be 17.9 ± 3.49 nM at MBP‐GS‐AF9 AHD; 8.79 ± 0.41 nM on MBP‐AAA‐AF9 AHD; 15.6 ± 1.93 nM on MBP‐AAAA‐AF9 AHD; 7.86 ± 0.76 nM on MBP‐RITK‐AF9 AHD; 20.9 ± 2.59 nM in assay [1]; 10.7 ± 2.84 nM in assay [2].

In the case of “AF4 peptide: AF4 peptide of prior reports (LMVKITLDLL; also: fluorescent label, dye and position not given here)”, the “affinity for AF9 AHD relative to DOT1L peptide” value in the assay on AF9 AHD (prior reports, ref Kabra & Bushweller, 2022, Shen et al., 2013) was “higher affinity”.

For “BCOR peptide (1176–1228): longer BCOR peptide (1176–1228) (TNSSSNHLEDPHYSELTNLKVCIELTGLHPKKQRHLLHLRERWEQQVSAADGK; UniProt Q6W2J9 1176-1228, looked up, fragment)”, the “binding affinity compared with short peptide (1176–1207)” value in the assay on AF9 AHD (AF9 AHD, ref Kabra & Bushweller, 2022) is “higher binding affinity”; with ENL AHD it was “higher binding affinity”.

In the case of LELQISIVEL [LELQISIVEL (638–647)], in the assay with AF9 AHD, the “interaction sites within the DOT1L sequence” value was “interaction sites”.

For the compound LPISIPLSTV [LPISIPLSTV (865–874)], in the assay with AF9 AHD (mapped 10-amino acid DOT1L peptide, ref Grigsby et al., 2021, Shen et al., 2013), the “binding site for the AHD” value was “binding site for the AHD”.

Take LPVSIPLASV [LPVSIPLASV (879–888)]: the “interaction sites within the DOT1L sequence” value with AF9 AHD is on record as “interaction sites”.

“MBP‐AAAA‐AF9 AHD (from UniProt P42568 500-568) (domain or fragment)” gave a Kd in assay [3] of 15.6 nM.

Regarding “MBP‐AAAA‐AF9 AHD Q336C/K501C (from UniProt P42568 500-568) (domain or fragment)”, the values for the Kd in assay [4] and in [3] were 1.26 nM and 10.7 nM, respectively.

For “MBP‐AAA‐AF9 AHD (from UniProt P42568 500-568) (domain or fragment)”, in assay [3], the Kd stood at 8.79 nM.

“MBP‐AAA‐AF9 AHD Q336C/A502C (from UniProt P42568 500-568) (domain or fragment)” displayed a Kd in [3] of 20.9 nM.

In turn, “MBP‐GS‐AF9 AHD (from UniProt P42568 500-568) (domain or fragment)” displayed a Kd in assay [3] of 17.9 nM.

On to “MBP‐RITK‐AF9 AHD (from UniProt P42568 500-568) (domain or fragment)”, for which the dissociation constant Kd in assay [4] was 1.31 nM; in assay [3], 7.86 nM.
